From ChEMBL document CHEMBL1828507, “Novel diarylpyridinones, diarylpyridazinones and diarylphthalazinones as potential HIV-1 nonnucleoside reverse transcriptase inhibitors (NNRTIs)” (Bioorg Med Chem, 2011)
pEC50, pIC50: −log10 of the molar value.

Tests used:
[1] = test system: Human immunodeficiency virus 1; experiment: Antiviral activity against wild type HIV1 BaL in human TZM-b1 cells after 48 hrs by luciferase assay; type: functional, organism-based; settings: Human immunodeficiency virus 1, BaL, TZM-b1, 48 h
Summary of the method: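 Infected with 200 TCID₅₀ HIV-1 BaL, then 48 h culture and luciferase readout. Inhibition relative to untreated controls; EC50 by nonlinear regression. Triplicate wells, at least two independent experiments.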

[2] = Cytotoxicity against human TZM-b1 cells infected with wild type HIV1 BaL after 48 hrs using formazan dye by WST1 assay; type: cell-based; settings: TZM-bl cells infected with wild type HIV1 BaL
Summary of the method: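 WST-1 reagent added, and absorbance at 450 nm read after 90 min. Viability relative to untreated controls; CC50 by nonlinear regression. Three replicate wells, at least two independent experiments.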

[3] = Selectivity index, ratio of CC50 for human TZM-bl cells to EC50 for wild type HIV1 BaL; type: toxicity, cell-based; settings: read-out: Ratio CC50/EC50
Summary of the method: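 SI taken as CC50/EC50. CC50 from a 48 h WST-1 viability assay (A450) in TZM-bl cells. EC50 from a 48 h luciferase readout in TZM-bl cells infected with 200 TCID₅₀ HIV-1 BaL after a 30 min compound pre-incubation with DEAE dextran. Both values by nonlinear regression.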

[4] = target: Human immunodeficiency virus type 1 reverse transcriptase (Human immunodeficiency virus 1, UniProt Q72547); experiment: Inhibition of wild type HIV1 reverse transcriptase
[5] = test system: Human immunodeficiency virus 1; experiment: Ratio of TMC120 EC50 to compound EC50 for wild type HIV1 BaL infected in human TZM-b1 cells; type: functional
[6] = test system: Human immunodeficiency virus 1; experiment: Antiviral activity against wild type HIV1 VI829 infected in human TZM-b1 cells after 48 hrs by luciferase assay; type: functional, organism-based; settings: Human immunodeficiency virus 1, VI829, TZM-b1, 48 h
[7] = test system: Human immunodeficiency virus 1; experiment: Ratio of EC50 for HIV1 VI829 expressing reverse transcriptase Y181C mutant infected in human TZM-b1 cells to EC50 for wild type HIV1 VI829 in human TZM-b1 cells; type: functional
[8] = test system: Human immunodeficiency virus 1; experiment: Antiviral activity against HIV1 BaL expressing reverse transcriptase V106A mutant infected in human TZM-bl cells after 48 hrs by luciferase assay; type: functional, organism-based; settings: Human immunodeficiency virus 1, BaL
[9] = test system: Human immunodeficiency virus 1; experiment: Antiviral activity against HIV1 VI829 expressing reverse transcriptase Y181C mutant infected in human TZM-bl cells after 48 hrs by luciferase assay; type: functional, organism-based; settings: Human immunodeficiency virus 1, VI829, TZM-bl
[10] = test system: Human immunodeficiency virus 1; experiment: Ratio of EC50 for HIV1 BaL expressing reverse transcriptase V106A mutant infected in human TZM-bl cells to EC50 for wild type HIV1 BaL in human TZM-bl cells; type: functional

Structure (SMILES) | pEC50 [1] | CC50 at 48 h [2] [µM] | selectivity ratio [3] | other results
Cc1cc(C)c(Nc2ccc(=O)n(Nc3ccc(C(F)(F)F)cc3)n2)c(C)c1 | < 5.00 |  |  | 
Cc1cccc(C)c1Oc1ccc(=O)n(Nc2ccc(C#N)cc2)n1 | 5.12 | > 100 | > 13 | 
O=c1ccc(Nc2ccccc2)cn1Nc1ccccc1 | < 5.00 |  |  | 
Cc1cccc(C)c1Oc1ccc(=O)n(Nc2ccccc2)n1 | < 5.00 |  |  | 
Cc1cccc(C)c1Oc1ccc(=O)n(Nc2ccc(F)cc2)n1 | < 5.00 |  |  | 
Cc1cc(C)c(Nc2ccc(=O)n(Nc3ccc(C#N)cc3)c2)c(C)c1 | < 5.00 |  |  | pIC50 [4]: 3.12
Cc1cc(C)c(Oc2ccc(=O)n(Nc3ccc(Cl)cc3)n2)c(C)c1 | 5.40 | 22.3 | 5.6 | 
Cc1cccc(C)c1Oc1ccc(=O)n(Nc2cccc(C#N)c2)n1 | < 5.00 |  |  | 
Cc1cc(C)c(Oc2ccc(=O)n(Nc3ccc(F)cc3)n2)c(C)c1 | 5.02 | 23.5 | 2.4 | 
Cc1cc(Br)cc(C)c1Oc1ccc(=O)n(Nc2ccc(Cl)cc2)n1 | 5.50 | 63.5 | 20 | 
Cc1cc(C)c(Oc2nn(Nc3ccc(C#N)cc3)c(=O)c3ccccc23)c(C)c1 | 5.86 | 60.4 | 43.3 | pIC50 [4]: 3.03
Cc1cc(C)c(Nc2ccc(=O)n(Nc3ccc(C#N)cc3)n2)c(C)c1 | 5.86 | > 100 | > 69 | pIC50 [4]: 3.26; Ratio EC50 [5]: 700
Cc1cc(C)c(Nc2ccc(=O)n(Nc3ccccc3)c2)c(C)c1 | < 5.00 |  |  | 
Cc1cc(C)c(Oc2ccc(=O)n(Nc3cccc(C#N)c3)n2)c(C)c1 | < 5.00 |  |  | 
Cc1cc(C#N)cc(C)c1Oc1ccc(=O)n(Nc2ccc(C#N)cc2)n1 | 5.76 | 24.7 | 14 | 
Cc1cc(C)c(Oc2ccc(=O)n(Nc3ccc(C#N)cc3)n2)c(C)c1 | 6.16 | 19.9 | 29 | pEC50 [6]: 6.80; Ratio EC50 [7]: >64; pIC50 [4]: 4.00; pEC50 [8]: 5.95; pEC50 [9]: < 5.00; Ratio EC50 [10]: 2
Cc1cc(C#N)cc(C)c1Oc1ccc(=O)n(Nc2cccc(C#N)c2)n1 | < 5.00 |  |  | 
N#Cc1ccc(Nc2ccc(=O)n(Nc3ccc(C#N)cc3)c2)cc1 | < 5.00 |  |  | 
Cc1cc(C)c(Nc2ccc(=O)n(Nc3cccc(C#N)c3)c2)c(C)c1 | < 5.00 |  |  | 
N#Cc1ccc(Nn2cc(Nc3ccccc3)ccc2=O)cc1 | < 5.00 |  |  | 
Cc1cc(C)c(Oc2ccc(=O)n(Nc3ccc(C(F)(F)F)cc3)n2)c(C)c1 | 5.00 | 21.2 | 2.1 | 
Cc1cc(C)c(Nc2ccc(=O)n(Nc3cccc(C#N)c3)n2)c(C)c1 | < 5.00 | 5.04 | < 1 | 
Cc1cc(Br)cc(C)c1Oc1ccc(=O)n(Nc2ccc(C#N)cc2)n1 | 6.19 | > 100 | > 193 | pEC50 [6]: 6.47; Ratio EC50 [7]: >29; pEC50 [8]: 5.53; pEC50 [9]: < 5.00; Ratio EC50 [10]: 5
Cc1cc(Cl)cc(C)c1Oc1ccc(=O)n(Nc2cccc(C#N)c2)n1 | < 5.30 |  |  | 
Cc1cc(C)c(Nc2ccnc(Nc3ccc(C#N)cc3)n2)c(C)c1 [DAPIVIRINE] | 8.70 | 2.88 | 1440 | pEC50 [6]: 8.70; Ratio EC50 [7]: 5.4; pIC50 [4]: 5.60; pEC50 [8]: 8.60; pEC50 [9]: 7.97; Ratio EC50 [10]: 1.3
Cc1cc(Cl)cc(C)c1Oc1nn(Nc2ccc(Cl)cc2)c(=O)c2ccccc12 | 5.00 |  |  | 
Cc1cc(Cl)cc(C)c1Oc1ccc(=O)n(Nc2ccc(C#N)cc2)n1 | 6.22 | 14.1 | 23 | pEC50 [6]: 6.30; Ratio EC50 [7]: >20; pEC50 [8]: 5.34; pEC50 [9]: < 5.00; Ratio EC50 [10]: 8
Cc1cc(Cl)cc(C)c1Oc1nn(Nc2ccc(C#N)cc2)c(=O)c2ccccc12 | 5.44 | 51.2 | 14.2 | 
Cc1cc(C)c(Nc2ccc(=O)n(Nc3ccc(C(F)(F)F)cc3)c2)c(C)c1 | < 5.00 |  |  | 
